The record followed here is the M2OR odorant receptor database.
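Also: active if original authors judged signal statistically different from baseline.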

The assay addresses T1, OR5K1 (Homo sapiens) (UniProt Q8NHB7).
T1 sequence (whole entry): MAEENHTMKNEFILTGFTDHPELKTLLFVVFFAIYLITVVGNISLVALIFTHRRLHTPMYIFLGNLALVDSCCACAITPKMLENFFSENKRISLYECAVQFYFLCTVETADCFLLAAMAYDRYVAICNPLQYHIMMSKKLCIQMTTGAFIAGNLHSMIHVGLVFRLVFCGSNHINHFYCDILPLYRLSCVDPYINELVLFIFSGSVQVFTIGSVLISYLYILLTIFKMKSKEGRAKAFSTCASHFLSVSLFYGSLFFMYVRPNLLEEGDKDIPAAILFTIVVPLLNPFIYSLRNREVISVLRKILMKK
Particulars: stereoisomer not certain. In a few lines:
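Transient luciferase assays in mammalian cell lines were common, though methods varied by source. The values come from published papers and their supplementary material, with extra details from the original authors when needed. Responsive refers to a measured signal the original authors judged statistically different from baseline, and non-responsive (inactive) to the remainder.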
As to `CCCCCCC=CC=O`, the “odorant receptor agonist call” value was “inactive”.
To `C=CC(=O)CC` belongs “inactive”; to `CCCCC(=O)OCC`, “inactive”.
Then `CCC(=O)C(C)S` (centres undefined), with “inactive”.
Then `CSC`, with “inactive”.
Consider `Cc1cccc(C)c1O`, for which the “odorant receptor agonist call” value is “inactive”.
Turning to `CCOC(=O)C=Cc1ccccc1`, the “odorant receptor agonist call” value was “inactive”.
To `CCCC(S)CCO` (centres undefined) belongs “inactive”; to `CC1=CCC2CC1C2(C)C` (centres undefined), “inactive”; to `CCCCCCOC(C)=O`, “inactive”.
Then `CCCC(=O)OC`, with “inactive”; and `CCC=CCCOC(C)=O`, with “inactive”; and `CC(C)=CC1CC(C)CCO1` (centres undefined), with “inactive”.
On to `CCCCC1CCC(=O)O1` (centres undefined), for which the “odorant receptor agonist call” value is “inactive”.
For the compound `C=CC(=O)CCCCC`, the “odorant receptor agonist call” value is “inactive”.
To `CC=Cc1ccc(OC)cc1` belongs “inactive”.
To `CCOC(C)=O` belongs “inactive”.
Then `CCCCCc1ccccn1`, with “inactive”; and `SCCc1ccccc1`, with “inactive”; and `C=CC(O)CCCCC` (centres undefined), with “inactive”.
For `SCc1cccs1`, the “odorant receptor agonist call” value is “inactive”.
In the case of `CCO`, the “odorant receptor agonist call” value is “inactive”.
To `CCCC1CCCC(=O)O1` (centres undefined) belongs “inactive”; to `CCCCCCCC1CCCC(=O)O1` (centres undefined), “inactive”.
Then `CC(=O)c1ccc(C)cc1`, with “inactive”; and `C=CCSC`, with “inactive”; and `COC(=O)C(C)C`, with “inactive”.
As to `C=CC(=O)CC=CCC`, the “odorant receptor agonist call” value was “inactive”.
To `COC1=C(C)OC(C)C1=O` (centres undefined) belongs “active”; to `CCc1cnc(C)c(C)n1`, “inactive”; to `C=C(C)C1CC=C(C)CC1` (centres undefined), “inactive”.
To `CCCSSSC` belongs “inactive”; to `C=C1CCC2(C(C)C)CC12` (centres undefined), “inactive”.
Then `O=C(O)CCc1ccccc1`, with “inactive”; and `C=C(C)c1ccc(C)cc1`, with “inactive”; and `CC(C)(S)CCOC=O`, with “inactive”.
As to `CCOC(C)OCC`, the “odorant receptor agonist call” value is “inactive”.
To `CCc1ccc(O)cc1` belongs “inactive”; to `CCC(=O)C1=NCCC1`, “inactive”.
